Values belong to the substance of their own block, whether it stands above or below them.
Experiments:
[1] = system: Staphylococcus saprophyticus; assay: Antibacterial activity against Staphylococcus saprophyticus M2981 clinical isolate expressing mecA gene by microdilution test; type: functional
In short: (§1)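 MIC by standard broth microdilution following CLSI recommendations, in Mueller Hinton broth supplemented with Ca²⁺ (20-25 mg/L) and Mg²⁺ (10-12.5 mg/L); ATCC reference strains included in the panel.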

Staphylococcus aureus [2] = assay: Antibacterial activity against Staphylococcus aureus P239 clinical isolate expressing ermC gene by microdilution test; type: functional; in short: as §1
Klebsiella pneumoniae [3] = assay: Antibacterial activity against Klebsiella pneumoniae M9375 clinical isolate expressing blaCTX-M-2, blaTEM-1 and blaSHV-1 gene by microdilution test; type: functional
In short: (§2)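 MIC by standard broth microdilution following CLSI recommendations, in Mueller Hinton broth supplemented with Ca²⁺ (20-25mg/L) and Mg²⁺ (10-12.5mg/L); peptides tested against a panel of multi-resistant clinical isolates plus ATCC reference strains.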

Acinetobacter sp. [4] = assay: Antibacterial activity against Acinetobacter sp. M5277 clinical isolate expressing blaPER gene by microdilution test; type: functional; in short: as §2
Escherichia coli [5] = assay: Antibacterial activity against Escherichia coli M5306 clinical isolate expressing blaPER-2, blaCTX-M-2 and blaTEM-1 gene by microdilution test; type: functional; in short: as §2
Acinetobacter sp. [6] = assay: Antibacterial activity against Acinetobacter sp. M5179 clinical isolate expressing blaOXA-51 gene by microdilution test; type: functional; in short: as §2
Staphylococcus aureus [7] = assay: Antibacterial activity against Staphylococcus aureus ATCC 29213 by microdilution test; type: functional; in short: as §1
Pseudomonas aeruginosa [8] = assay: Antibacterial activity against Pseudomonas aeruginosa M5200 clinical isolate expressing blaVIM and blaGES-1 gene by microdilution test; type: functional; in short: as §1
Klebsiella pneumoniae [9] = assay: Antibacterial activity against Klebsiella pneumoniae M5825 clinical isolate expressing blaGES-3 and blaCTX-M-2 gene by microdilution test; type: functional; in short: as §2
Pseudomonas aeruginosa [10] = assay: Antibacterial activity against Pseudomonas aeruginosa M7525 clinical isolate expressing blaSPM gene by microdilution test; type: functional; in short: as §1
Enterococcus faecium [11] = assay: Antibacterial activity against Enterococcus faecium M2304 clinical isolate expressing vanA gene by microdilution test; type: functional; in short: as §2
Staphylococcus aureus [12] = assay: Antibacterial activity against Staphylococcus aureus M2832 clinical isolate expressing mecA gene by microdilution test; type: functional; in short: as §1
Enterococcus faecium [13] = assay: Antibacterial activity against Enterococcus faecium M6261 by microdilution test; type: functional; in short: as §2
Enterococcus faecalis [14] = assay: Antibacterial activity against Enterococcus faecalis ATCC 51299 clinical isolate expressing vanB gene by microdilution test; type: functional; in short: as §2
Acinetobacter sp. [15] = assay: Antibacterial activity against Acinetobacter sp. PFAV1 clinical isolate expressing blaOXA-51, blaOXA-58 and blaPER gene by microdilution test; type: functional; in short: as §2
[16] = Toxicity in human RBC assessed as hemolytic activity relative to control; type: cell-based, Erythrocyte; details: red blood cells (RBC), read-out: Activity
In short: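 Heparinized human whole blood diluted 3x in PBS and centrifuged 10 min at 1500 rpm, repeated three times. Cells resuspended to 10% (v/v), then diluted to about 0.5% (v/v). Peptides added at various concentrations for 30 min at 37 °C. Supernatant absorbance read at 550 nm. Lysis calculated against buffer (0%) and water (100%). Readings taken in triplicate and averaged.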

Staphylococcus hominis [17] = assay: Antibacterial activity against Staphylococcus hominis M2973 clinical isolate expressing mecA gene by microdilution test; type: functional; in short: as §1
Enterococcus gallinarum = assay: Antibacterial activity against Enterococcus gallinarum M2685 clinical isolate expressing vanC1 and vanA gene by microdilution test; type: functional; in short: as §2
Klebsiella pneumoniae [18] = assay: Antibacterial activity against Klebsiella pneumoniae M13540 clinical isolate expressing blaKPC-2 gene by microdilution test; type: functional; in short: as §2
Klebsiella pneumoniae [19] = assay: Antibacterial activity against Klebsiella pneumoniae M1803 clinical isolate expressing blaPER-2, blaCTX-M-2, blaTEM-1, blaSHV and blaOXA-9 gene by microdilution test; type: functional; in short: as §2
Staphylococcus warneri = assay: Antibacterial activity against Staphylococcus warneri M6823 clinical isolate expressing mecA gene by microdilution test; type: functional; in short: as §1
Enterococcus faecium [20] = assay: Antibacterial activity against Enterococcus faecium PZAP95 by microdilution test; type: functional; in short: as §2
Staphylococcus aureus [21] = assay: Antibacterial activity against Staphylococcus aureus M6784 clinical isolate expressing mecA gene by microdilution test; type: functional; in short: as §1
Klebsiella pneumoniae [22] = assay: Antibacterial activity against Klebsiella pneumoniae M11245 clinical isolate expressing blaKPC-2 and blaPER-2 gene by microdilution test; type: functional; in short: as §2
Staphylococcus hominis [23] = assay: Antibacterial activity against Staphylococcus hominis M2967 clinical isolate expressing mecA gene by microdilution test; type: functional; in short: as §1
Escherichia coli [24] = assay: Antibacterial activity against Escherichia coli PNEU23 clinical isolate expressing blaOXA-GIII and blaTEM-1 gene by microdilution test; type: functional; in short: as §2
Klebsiella pneumoniae [25] = assay: Antibacterial activity against Klebsiella pneumoniae M7647 clinical isolate expressing blaVIM, blaCTX-M-2, blaTEM-1 and blaSHV-1 gene by microdilution test; type: functional; in short: as §2
Acinetobacter sp. [26] = assay: Antibacterial activity against Acinetobacter sp. M7978 clinical isolate expressing blaIMP-1 gene by microdilution test; type: functional; in short: as §2
Enterococcus faecalis [27] = assay: Antibacterial activity against Enterococcus faecalis M4992 clinical isolate expressing vanA gene by microdilution test; type: functional; in short: as §2
Enterococcus faecalis [28] = assay: Antibacterial activity against Enterococcus faecalis M4899 clinical isolate expressing vanB gene by microdilution test; type: functional; in short: as §2
Enterococcus faecium [29] = assay: Antibacterial activity against Enterococcus faecium M2664 clinical isolate expressing vanA gene by microdilution test; type: functional; in short: as §2
Enterococcus faecium [30] = assay: Antibacterial activity against Enterococcus faecium M2619 clinical isolate expressing vanB gene by microdilution test; type: functional; in short: as §2
Escherichia coli [31] = assay: Antibacterial activity against Escherichia coli M7859 clinical isolate expressing blaCIT gene by microdilution test; type: functional; in short: as §2
Staphylococcus aureus [32] = assay: Antibacterial activity against Staphylococcus aureus P28 clinical isolate expressing ermA gene by microdilution test; type: functional; in short: as §1
Klebsiella pneumoniae [33] = assay: Antibacterial activity against Klebsiella pneumoniae M9885 clinical isolate expressing blaKPC-2 gene by microdilution test; type: functional; in short: as §2
[34] = system: Staphylococcus epidermidis; assay: Antibacterial activity against Staphylococcus epidermidis M2921 clinical isolate expressing mecA gene by microdilution test; type: functional; in short: as §1
Klebsiella pneumoniae [35] = assay: Antibacterial activity against Klebsiella pneumoniae M9310 clinical isolate expressing blaCTX-M-2, blaTEM-1 and blaSHV-1 gene by microdilution test; type: functional; in short: as §2
[36] = system: Staphylococcus haemolyticus; assay: Antibacterial activity against Staphylococcus haemolyticus M3014 by microdilution test; type: functional; in short: as §1
Pseudomonas aeruginosa [37] = assay: Antibacterial activity against Pseudomonas aeruginosa M7907 clinical isolate expressing blaPER gene by microdilution test; type: functional; in short: as §1
Acinetobacter sp. [38] = assay: Antibacterial activity against Acinetobacter sp. M9665 clinical isolate expressing blaOXA-51 gene by microdilution test; type: functional; in short: as §2
Acinetobacter sp. [39] = assay: Antibacterial activity against Acinetobacter sp. M7489 clinical isolate expressing blaOXA-51 and blaTEM gene by microdilution test; type: functional; in short: as §2
Acinetobacter sp. [40] = assay: Antibacterial activity against Acinetobacter sp. M9013 clinical isolate expressing blaOXA-51 and blaIMP gene by microdilution test; type: functional; in short: as §2
Klebsiella pneumoniae [41] = assay: Antibacterial activity against Klebsiella pneumoniae M9170 clinical isolate expressing blaOXA-GIII gene by microdilution test; type: functional; in short: as §2
Staphylococcus aureus [42] = assay: Antibacterial activity against Staphylococcus aureus M4046 clinical isolate expressing mecA gene by microdilution test; type: functional; in short: as §1
Escherichia coli [43] = assay: Antibacterial activity against Escherichia coli PABC11 clinical isolate expressing blaCTX-M-2 gene by microdilution test; type: functional; in short: as §2
Enterococcus faecalis [44] = assay: Antibacterial activity against Enterococcus faecalis M4449 clinical isolate expressing vanA gene by microdilution test; type: functional; in short: as §2
Enterococcus faecalis [45] = assay: Antibacterial activity against Enterococcus faecalis M6383 clinical isolate expressing vanA gene by microdilution test; type: functional; in short: as §2

MIC90 [1]: 8 µg/mL
MIC90 (Staphylococcus aureus [2]): 64 µg/mL
MIC90 (Klebsiella pneumoniae [3]): 16 µg/mL
MIC90 (Acinetobacter sp. [4]): 64 µg/mL
MIC90 (Escherichia coli [5]): 64 µg/mL
MIC90 (Acinetobacter sp. [6]): 64 µg/mL
MIC90 (Staphylococcus aureus [7]): 32 µg/mL
MIC90 (Pseudomonas aeruginosa [8]): 64 µg/mL
MIC90 (Klebsiella pneumoniae [9]): 32 µg/mL
MIC90 (Pseudomonas aeruginosa [10]): 64 µg/mL
MIC90 (Enterococcus faecium [11]): 8 µg/mL
MIC90 (Staphylococcus aureus [12]): 64 µg/mL
MIC90 (Enterococcus faecium [13]): 16 µg/mL
MIC90 (Enterococcus faecalis [14]): 256 µg/mL
MIC90 (Acinetobacter sp. [15]): 64 µg/mL
MIC90 (Staphylococcus hominis [17]): 4 µg/mL
MIC90 (Enterococcus gallinarum): 16 µg/mL
MIC90 (Klebsiella pneumoniae [18]): 64 µg/mL
MIC90 (Klebsiella pneumoniae [19]): 64 µg/mL
MIC90 (Staphylococcus warneri): 8 µg/mL
MIC90 (Enterococcus faecium [20]): 16 µg/mL
MIC90 (Staphylococcus aureus [21]): 32 µg/mL
MIC90 (Klebsiella pneumoniae [22]): 8 µg/mL
MIC90 (Staphylococcus hominis [23]): 8 µg/mL
MIC90 (Escherichia coli [24]): 32 µg/mL
MIC90 (Klebsiella pneumoniae [25]): 32 µg/mL
MIC90 (Acinetobacter sp. [26]): 64 µg/mL
MIC90 (Enterococcus faecalis [27]): 128 µg/mL
MIC90 (Enterococcus faecalis [28]): 256 µg/mL
MIC90 (Enterococcus faecium [29]): 8 µg/mL
MIC90 (Enterococcus faecium [30]): 16 µg/mL
MIC90 (Escherichia coli [31]): 16 µg/mL
MIC90 (Staphylococcus aureus [32]): 64 µg/mL
MIC90 (Klebsiella pneumoniae [33]): 32 µg/mL
MIC90 [34]: 8 µg/mL
MIC90 (Klebsiella pneumoniae [35]): 32 µg/mL
MIC90 (Pseudomonas aeruginosa [37]): 64 µg/mL
MIC90 (Acinetobacter sp. [38]): 128 µg/mL
MIC90 (Acinetobacter sp. [39]): 64 µg/mL
MIC90 (Acinetobacter sp. [40]): 32 µg/mL
MIC90 (Klebsiella pneumoniae [41]): 64 µg/mL
MIC90 (Staphylococcus aureus [42]): 32 µg/mL
MIC90 (Escherichia coli [43]): 32 µg/mL
MIC90 (Enterococcus faecalis [44]): 128 µg/mL
MIC90 (Enterococcus faecalis [45]): 128 µg/mL
Substance: H-RIVQRIKKWLLKWKKLGY-NH2
hemolysis [16]: 9.5%
MIC90 [36]: 8 µg/mL

MIC90 [1]: 16 µg/mL
MIC90 (Staphylococcus aureus [2]): 32 µg/mL
MIC90 (Klebsiella pneumoniae [3]): 1020 µg/mL
MIC90 (Acinetobacter sp. [4]): 64 µg/mL
MIC90 (Escherichia coli [5]): 256 µg/mL
MIC90 (Acinetobacter sp. [6]): 64 µg/mL
MIC90 (Staphylococcus aureus [7]): 32 µg/mL
MIC90 (Pseudomonas aeruginosa [8]): 64 µg/mL
MIC90 (Klebsiella pneumoniae [9]): > 1020 µg/mL
MIC90 (Pseudomonas aeruginosa [10]): 64 µg/mL
MIC90 (Enterococcus faecium [11]): 16 µg/mL
MIC90 (Staphylococcus aureus [12]): 32 µg/mL
MIC90 (Enterococcus faecium [13]): 32 µg/mL
MIC90 (Enterococcus faecalis [14]): 256 µg/mL
MIC90 (Acinetobacter sp. [15]): 64 µg/mL
MIC90 (Staphylococcus hominis [17]): 4 µg/mL
MIC90 (Enterococcus gallinarum): 16 µg/mL
MIC90 (Klebsiella pneumoniae [18]): > 1020 µg/mL
MIC90 (Klebsiella pneumoniae [19]): > 1020 µg/mL
MIC90 (Staphylococcus warneri): 8 µg/mL
MIC90 (Enterococcus faecium [20]): 32 µg/mL
MIC90 (Staphylococcus aureus [21]): 32 µg/mL
MIC90 (Klebsiella pneumoniae [22]): 1020 µg/mL
MIC90 (Staphylococcus hominis [23]): 8 µg/mL
MIC90 (Escherichia coli [24]): 128 µg/mL
MIC90 (Klebsiella pneumoniae [25]): > 1020 µg/mL
MIC90 (Acinetobacter sp. [26]): 64 µg/mL
MIC90 (Enterococcus faecalis [27]): 128 µg/mL
MIC90 (Enterococcus faecalis [28]): 256 µg/mL
MIC90 (Enterococcus faecium [29]): 16 µg/mL
MIC90 (Enterococcus faecium [30]): 32 µg/mL
MIC90 (Escherichia coli [31]): 128 µg/mL
MIC90 (Staphylococcus aureus [32]): 32 µg/mL
MIC90 (Klebsiella pneumoniae [33]): > 1020 µg/mL
MIC90 [34]: 8 µg/mL
MIC90 (Klebsiella pneumoniae [35]): > 1020 µg/mL
MIC90 (Pseudomonas aeruginosa [37]): 128 µg/mL
MIC90 (Acinetobacter sp. [38]): 128 µg/mL
MIC90 (Acinetobacter sp. [39]): 64 µg/mL
MIC90 (Acinetobacter sp. [40]): 32 µg/mL
MIC90 (Klebsiella pneumoniae [41]): > 1020 µg/mL
MIC90 (Staphylococcus aureus [42]): 32 µg/mL
MIC90 (Escherichia coli [43]): 128 µg/mL
MIC90 (Enterococcus faecalis [44]): 128 µg/mL
MIC90 (Enterococcus faecalis [45]): 128 µg/mL
Substance: H-WPKWWKWKRRWGRKKAKKRRG-NH2
hemolysis [16]: 3.4%
MIC90 [36]: 16 µg/mL

Reference: ChEMBL document CHEMBL3097989, “Antimicrobial activity of de novo designed cationic peptides against multi-resistant clinical isolates” (Eur J Med Chem, 2014)
